Test results taken from ChEMBL document CHEMBL1122501, “Potential antiatherosclerotic agents. 2. (Aralkylamino)- and (alkylamino) benzoic acid analogues of cetaben” (1983).

What was measured:
[1] = tested on: Rattus norvegicus; experiment: In vivo Triglyceride lowering activity at dose as 0.01 % of the diet; format: functional
Procedure, shortened: (§1)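 Male CFE or CD-1 Sprague-Dawley rats, 140-150 g; 8 per control group, 4 per test group. Compound mixed into ground chow (w/w) via MeOH-CHCl3 (1:3) solution, solvent evaporated; controls got solvent-treated chow. Fed ad libitum 5 days, food intake monitored, killed fed and bled. Serum sterols and triglycerides by adapted autoanalyzer methods; mean percent of control, Student's t test.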

[2] = biological target: T1, Sterol O-acyltransferase 1 (Rattus norvegicus) (UniProt O70536); experiment: In vitro inhibitory activity against acyl coenzyme A:cholesterol acyltransferase (ACAT); parameters: concentration or dose not given beside the values; conditions: concentration not given here
T1 sequence (whole entry): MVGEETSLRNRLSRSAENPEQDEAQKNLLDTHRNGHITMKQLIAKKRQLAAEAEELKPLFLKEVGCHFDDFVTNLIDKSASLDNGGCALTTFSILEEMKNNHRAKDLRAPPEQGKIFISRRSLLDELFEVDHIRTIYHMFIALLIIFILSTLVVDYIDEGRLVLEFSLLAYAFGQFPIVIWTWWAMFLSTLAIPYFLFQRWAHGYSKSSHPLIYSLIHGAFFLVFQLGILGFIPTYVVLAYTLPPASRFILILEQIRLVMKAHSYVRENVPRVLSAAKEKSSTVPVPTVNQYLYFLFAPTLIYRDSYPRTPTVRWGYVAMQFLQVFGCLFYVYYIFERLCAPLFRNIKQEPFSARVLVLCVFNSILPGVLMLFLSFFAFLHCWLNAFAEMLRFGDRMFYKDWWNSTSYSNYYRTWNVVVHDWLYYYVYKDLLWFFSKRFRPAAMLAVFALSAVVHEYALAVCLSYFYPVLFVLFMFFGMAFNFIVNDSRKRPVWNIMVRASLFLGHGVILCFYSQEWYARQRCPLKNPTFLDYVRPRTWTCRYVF
Procedure, shortened: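 ACAT enzyme from rat adrenal homogenate in 0.2 M KH2PO4 buffer pH 7.4, 1000g 15 min 5 °C supernatant (microsomal fraction). Supernatant + BSA (50 mg/mL) + compound at final 5.2 μg/mL + buffer preincubated 10 min 37 °C; [14C]oleoyl-CoA (0.4 μCi) added, 30 min 37 °C. Lipids extracted, TLC; cholesteryl ester zone counted. Mean % inhibition vs no-compound control; Student's t test.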

[3] = tested on: Rattus norvegicus; experiment: In vivo Sterol lowering activity at dose as 0.01 % of the diet.; format: functional; procedure, shortened: as §1
[4] = tested on: Rattus norvegicus; experiment: In vivo Sterol lowering activity at dose as 0.03 % of the diet.; format: functional; procedure, shortened: as §1
[5] = tested on: Rattus norvegicus; experiment: In vivo triglyceride lowering activity, dosed at 0.03 % of the diet; format: functional; procedure, shortened: as §1
[6] = tested on: Rattus norvegicus; experiment: In vivo triglyceride lowering activity dosed at 0.10 % of the diet; format: functional; procedure, shortened: as §1
[7] = tested on: Rattus norvegicus; experiment: In vivo sterol lowering activity dosed at 0.10 % of the diet; format: functional; procedure, shortened: as §1
[8] = tested on: Rattus norvegicus; experiment: In vivo triglyceride lowering activity, dosed at 0.01 % of the diet.; format: functional; procedure, shortened: as §1
[9] = tested on: Rattus norvegicus; experiment: In vivo Triglyceride lowering activity at dose as 0.03 % of the diet.; format: functional; procedure, shortened: as §1
[10] = tested on: Rattus norvegicus; experiment: In vivo Sterol lowering activity at dose as 0.05 % of the diet; format: functional; procedure, shortened: as §1
[11] = tested on: Rattus norvegicus; experiment: In vivo triglyceride lowering activity dosed at 0.05 % of the diet; format: functional; procedure, shortened: as §1
[12] = tested on: Rattus norvegicus; experiment: In vivo Sterol lowering activity at dose as 0.10 % of the diet.; format: functional; procedure, shortened: as §1

Row | Structure (SMILES) | Diet [1] [%] | inhibition [2] [%] | serum sterol, percent of control [3] [%] | serum sterol level, percent of control [4] [%] | serum triglycerides, percent of control [5] [%] | serum triglycerides, percent of control [6] [%] | serum sterol, percent of control [7] [%] | Diet [8] [%] | Diet [9] [%] | Diet [10] [%] | Diet [11] [%] | serum sterol, percent of control [12] [%] | Diet [12] [%]
1 | CC(C(=O)O)c1ccc(NCCCc2ccc(Cl)cc2)cc1 (stereo not drawn) | 63 | 14 | 94 | 96 | 63 | 33 | 62 | – | – | – | – | – | –
2 | CCOC(=O)c1ccc(NCc2cccs2)cc1 | – | 44 | 104 | 98 | – | – | – | 94 | 78 | – | – | – | –
3 | O=C(O)c1ccc(NCCCCCCCc2ccccc2)cc1 | – | 14 | – | – | – | <71 | 91 | – | – | 96 | <61 | – | –
4 | CCOC(=O)c1ccc(NC/C=C/c2ccc(Cl)cc2)cc1 | 64 | 23 | 93 | 100 | 45 | 46 | – | – | – | – | – | 78 | –
5 | O=C(O)c1ccc(NCCCc2ccccc2[N+](=O)[O-])cc1 | – | 2 | 88 | 83 | – | 77 | 83 | 84 | 103 | – | – | – | –
6 | O=C(O)c1ccc(NCCCc2cccc(F)c2)cc1 | 53 | 18 | 94 | 97 | 61 | 35 | – | – | – | – | – | – | 90
7 | CCOC(=O)c1ccc(NCCCCCCc2ccco2)cc1 | 68 | 37 | 95 | 103 | 64 | 60 | – | – | – | – | – | 90 | –
8 | CCOC(=O)c1ccc(NCCCc2cccc(F)c2)cc1 | 78 | 50 | 91 | 88 | 55 | 37 | 77 | – | – | – | – | – | –
9 | CCOC(=O)c1ccc(NCCCc2ccc(Cl)c(Cl)c2)cc1 | – | 43 | 86 | 98 | – | 66 | – | 90 | 98 | – | – | 90 | –
10 | O=C(O)Cc1ccc(NCCCc2ccc(Cl)cc2)cc1 | – | 9 | 83 | 85 | – | 61 | – | 111 | 95 | – | – | 82 | –
11 | CCOC(=O)C(C)c1ccc(NCCCc2ccc(Cl)cc2)cc1 (stereo not drawn) | 57 | 85 | 86 | 89 | 48 | 42 | – | – | – | – | – | 75 | –
12 | O=C(O)c1cccc(NCCCc2ccc(Cl)cc2)c1 | – | 0 | 103 | 89 | – | 37 | – | 80 | 93 | – | – | 92 | –
13 | O=C(O)c1ccc(NCCCCCC(O)c2ccc(Cl)cc2)cc1 (stereo not drawn) | – | 30 | 100 | 100 | – | 72 | – | 85 | 90 | – | – | 86 | –
14 | CCOC(=O)c1ccc(NCCCc2cccc(Cl)c2)cc1 | 65 | 79 | 93 | 88 | 65 | 56 | 80 | – | – | – | – | – | –
15 | CCOC(=O)c1cccc(NCCCc2ccc(Cl)cc2)c1 | 75 | 50 | 96 | 93 | 62 | 59 | – | – | – | – | – | 96 | –
16 | CCOC(=O)c1ccc(NCCCCCCc2ccc(Cl)cc2)cc1 | 73 | 30 | 99 | 95 | 68 | 50 | – | – | – | – | – | 85 | –
17 | O=C(O)c1ccc(NCCCc2cccc(Br)c2)cc1 | 63 | 18 | 92 | 91 | 67 | 60 | 80 | – | – | – | – | – | –
18 | CCOC(=O)c1ccc(NCCCc2ccccc2N)cc1 | – | 43 | 103 | 96 | – | 69 | – | 83 | 97 | – | – | 98 | –
19 | O=C(O)c1ccc(NCCCCCCc2ccco2)cc1 | – | 21 | 91 | 87 | – | 51 | 86 | 67 | 61 | – | – | – | –
20 | Cc1ccc(CCCNc2ccc(C(=O)O)cc2)cc1 | 63 | 49 | 90 | 98 | 54 | 50 | – | – | – | – | – | 110 | –
21 | CCOC(=O)c1ccc(NCCCc2ccc(C)cc2)cc1 | 72 | 31 | 127 | 103 | 54 | 68 | 122 | – | – | – | – | – | –
